Assays:
Klebsiella pneumoniae [1] = assay: Synergistic antibacterial activity against Klebsiella pneumoniae 1108/1989 producing KPC-3 assessed as meropenem MIC at 4 ug/ml by broth microdilution method; type: functional; settings: dose 4 µg/ml
Summary of the method: (§1)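 Broth microdilution per CLSI guidelines, using custom frozen panels. […] Each partner drug was also tested alone. MICs were run in triplicate and the modal value is reported.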

Acinetobacter baumannii [2] = assay: Synergistic antibacterial activity against Acinetobacter baumannii PR363 producing OXA-23 assessed as meropenem MIC at 8 ug/ml by broth microdilution method; type: functional; settings: dose 8 µg/ml
Klebsiella pneumoniae [3] = assay: Synergistic antibacterial activity against Klebsiella pneumoniae 776/1742 producing KPC-2 assessed as cefepime MIC at 8 ug/ml by broth microdilution method; type: functional; settings: dose 8 µg/ml
Klebsiella pneumoniae [4] = assay: Synergistic antibacterial activity against Klebsiella pneumoniae CAV 1543 producing OXA-48 assessed as cefepime MIC at 4 ug/ml by broth microdilution method; type: functional; settings: dose 4 µg/ml
Acinetobacter baumannii [5] = assay: Synergistic antibacterial activity against ADC deleted Acinetobacter baumannii transfected with pWH1266 producing OXA-24/40 assessed as cefepime MIC at 8 ug/ml by broth microdilution method; type: functional; settings: dose 8 µg/ml
Pseudomonas aeruginosa [6] = assay: Synergistic antibacterial activity against Pseudomonas aeruginosa 795 assessed as cefepime MIC at 4 ug/ml by broth microdilution method; type: functional; settings: dose 4 µg/ml
Klebsiella pneumoniae [7] = assay: Synergistic antibacterial activity against Klebsiella pneumoniae 1398/2291 producing KPC-3 assessed as cefepime MIC at 8 ug/ml by broth microdilution method; type: functional; settings: dose 8 µg/ml; summary of the method: as §1
Klebsiella pneumoniae [8] = assay: Synergistic antibacterial activity against Klebsiella pneumoniae 440/1360 producing KPC-2 assessed as meropenem MIC at 8 ug/ml by broth microdilution method; type: functional; settings: dose 8 µg/ml; summary of the method: as §1
Acinetobacter baumannii [9] = assay: Synergistic antibacterial activity against Acinetobacter baumannii PR440 producing OXA-23/24/40 assessed as cefepime MIC at 8 ug/ml by broth microdilution method; type: functional; settings: dose 8 µg/ml
Acinetobacter baumannii [10] = assay: Synergistic antibacterial activity against Acinetobacter baumannii PR323 producing OXA-24/40 assessed as cefepime MIC at 4 ug/ml by broth microdilution method; type: functional; settings: dose 4 µg/ml
Escherichia coli [11] = assay: Synergistic antibacterial activity against Escherichia coli DH10B transfected with pBC SK (-) PDC-3 assessed as meropenem MIC at 8 ug/ml by broth microdilution method; type: functional; settings: dose 8 µg/ml; summary of the method: as §1
Acinetobacter baumannii [12] = assay: Synergistic antibacterial activity against ADC deleted Acinetobacter baumannii transfected with pWH1266 producing OXA-24/40 assessed as meropenem MIC at 8 ug/ml by broth microdilution method; type: functional; settings: dose 8 µg/ml
Klebsiella pneumoniae [13] = assay: Synergistic antibacterial activity against Klebsiella pneumoniae 1315/2198 producing KPC-3 assessed as cefepime MIC at 4 ug/ml by broth microdilution method; type: functional; settings: dose 4 µg/ml; summary of the method: as §1
Klebsiella pneumoniae [14] = assay: Synergistic antibacterial activity against Klebsiella pneumoniae 11978 producing OXA-48 assessed as cefepime MIC at 8 ug/ml by broth microdilution method; type: functional; settings: dose 8 µg/ml; summary of the method: as §1
Acinetobacter baumannii [15] = assay: Synergistic antibacterial activity against Acinetobacter baumannii PR476 producing OXA-24/40 assessed as meropenem MIC at 4 ug/ml by broth microdilution method; type: functional; settings: dose 4 µg/ml
Acinetobacter baumannii [16] = assay: Synergistic antibacterial activity against ADC deleted Acinetobacter baumannii transfected with pWH1266 OXA-23 assessed as meropenem MIC at 8 ug/ml by broth microdilution method; type: functional; settings: dose 8 µg/ml
Summary of the method: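 Broth microdilution per CLSI guidelines in frozen panels. Test compound held at fixed 8 mg/L while the partner β-lactam concentration was increased. Run in triplicate; modal MIC reported.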

Acinetobacter baumannii [17] = assay: Synergistic antibacterial activity against Acinetobacter baumannii PR359 producing OXA-23 assessed as meropenem MIC at 4 ug/ml by broth microdilution method; type: functional; settings: dose 4 µg/ml
Escherichia coli [18] = assay: Synergistic antibacterial activity against Escherichia coli DH10B transfected with pBC SK (-) KPC-3 assessed as cefepime MIC at 8 ug/ml by broth microdilution method; type: functional; settings: dose 8 µg/ml
Pseudomonas aeruginosa [19] = assay: Synergistic antibacterial activity against Pseudomonas aeruginosa 795 assessed as meropenem MIC at 8 ug/ml by broth microdilution method; type: functional; settings: dose 8 µg/ml
Klebsiella pneumoniae [20] = assay: Synergistic antibacterial activity against Klebsiella pneumoniae 660/1568 producing KPC-3 assessed as meropenem MIC at 8 ug/ml by broth microdilution method; type: functional; settings: dose 8 µg/ml; summary of the method: as §1
Bacteria [21] = assay: Inhibition of bacteria ADC-7 assessed as second order rate constant K2/K using nitrocefin as substrate
Klebsiella pneumoniae [22] = assay: Synergistic antibacterial activity against Klebsiella pneumoniae 729/1679 producing KPC-3 assessed as meropenem MIC at 4 ug/ml by broth microdilution method; type: functional; settings: dose 4 µg/ml; summary of the method: as §1
Acinetobacter baumannii [23] = assay: Synergistic antibacterial activity against Acinetobacter baumannii PR474 producing OXA-23/24/40 assessed as meropenem MIC at 4 ug/ml by broth microdilution method; type: functional; settings: dose 4 µg/ml
Klebsiella pneumoniae [24] = assay: Synergistic antibacterial activity against Klebsiella pneumoniae 1354/2241 producing KPC-3 assessed as cefepime MIC at 8 ug/ml by broth microdilution method; type: functional; settings: dose 8 µg/ml; summary of the method: as §1
Escherichia coli [25] = assay: Synergistic antibacterial activity against Escherichia coli DH10B transfected with pBC SK (-) PDC-3 assessed as meropenem MIC at 4 ug/ml by broth microdilution method; type: functional; settings: dose 4 µg/ml; summary of the method: as §1
Klebsiella pneumoniae [26] = assay: Synergistic antibacterial activity against Klebsiella pneumoniae NY BS producing OXA-232 assessed as meropenem MIC at 8 ug/ml by broth microdilution method; type: functional; settings: dose 8 µg/ml
Acinetobacter baumannii [27] = assay: Synergistic antibacterial activity against Acinetobacter baumannii PR323 producing OXA-24/40 assessed as meropenem MIC at 8 ug/ml by broth microdilution method; type: functional; settings: dose 8 µg/ml
Klebsiella pneumoniae [28] = assay: Synergistic antibacterial activity against Klebsiella pneumoniae jefferson 1775 producing OXA-48 assessed as meropenem MIC at 8 ug/ml by broth microdilution method; type: functional; settings: dose 8 µg/ml
Klebsiella pneumoniae [29] = assay: Synergistic antibacterial activity against Klebsiella pneumoniae 729/1679 producing KPC-3 assessed as meropenem MIC at 8 ug/ml by broth microdilution method; type: functional; settings: dose 8 µg/ml; summary of the method: as §1
Acinetobacter baumannii [30] = assay: Synergistic antibacterial activity against Acinetobacter baumannii PR319 producing OXA-23/24/40 assessed as cefepime MIC at 8 ug/ml by broth microdilution method; type: functional; settings: dose 8 µg/ml
Escherichia coli [31] = assay: Synergistic antibacterial activity against Escherichia coli DH10B transfected with pBC SK (-) KPC-2 assessed as meropenem MIC at 4 ug/ml by broth microdilution method; type: functional; settings: dose 4 µg/ml
Bacteria [32] = assay: Inhibition of bacteria PDC-3 assessed as half life using nitrocefin as substrate
Acinetobacter baumannii [33] = assay: Synergistic antibacterial activity against Acinetobacter baumannii PR319 producing OXA-23/24/40 assessed as cefepime MIC at 4 ug/ml by broth microdilution method; type: functional; settings: dose 4 µg/ml
Klebsiella pneumoniae [34] = assay: Synergistic antibacterial activity against Klebsiella pneumoniae 901/1860 producing KPC-3 assessed as cefepime MIC at 4 ug/ml by broth microdilution method; type: functional; settings: dose 4 µg/ml
Pseudomonas aeruginosa [35] = assay: Synergistic antibacterial activity against Pseudomonas aeruginosa 795 assessed as cefepime MIC at 8 ug/ml by broth microdilution method; type: functional; settings: dose 8 µg/ml
Klebsiella pneumoniae [36] = assay: Antibacterial activity against Klebsiella pneumoniae jefferson 1773 producing OXA-181 by broth microdilution method; type: functional
Escherichia coli [37] = assay: Antibacterial activity against Escherichia coli DH10B by broth microdilution method; type: functional
Escherichia coli [38] = assay: Antibacterial activity against Escherichia coli DH10B transfected with pBR322-catI-KPC-2 by broth microdilution method; type: functional
Bacteria [39] = assay: Inhibition of bacteria OXA-48 assessed as Koff rate using nitrocefin as substrate incubated for 30 mins

SMILES	MIC (Klebsiella pneumoniae [1]) [µg/mL]	MIC (Acinetobacter baumannii [2]) [µg/mL]	MIC (Klebsiella pneumoniae [3]) [µg/mL]	MIC (Klebsiella pneumoniae [4]) [µg/mL]	MIC (Acinetobacter baumannii [5]) [µg/mL]	MIC (Pseudomonas aeruginosa [6]) [µg/mL]	MIC (Klebsiella pneumoniae [7]) [µg/mL]	MIC (Klebsiella pneumoniae [8]) [µg/mL]	MIC (Acinetobacter baumannii [10]) [µg/mL]	MIC (Klebsiella pneumoniae [13]) [µg/mL]	MIC (Acinetobacter baumannii [15]) [µg/mL]	MIC (Acinetobacter baumannii [17]) [µg/mL]	K (Bacteria [21])	MIC (Klebsiella pneumoniae [22]) [µg/mL]	MIC (Acinetobacter baumannii [23]) [µg/mL]	MIC (Escherichia coli [25]) [µg/mL]	MIC (Escherichia coli [31]) [µg/mL]	T1/2 (Bacteria [32]) [min]	MIC (Acinetobacter baumannii [33]) [µg/mL]	MIC (Klebsiella pneumoniae [34]) [µg/mL]	further results
O=C(NNC(=O)[C@@H]1CC[C@@H]2CN1C(=O)N2OS(=O)(=O)O)[C@@H]1CCCNC1 [ZIDEBACTAM]	≤ 0.12	> 16	≤ 0.12	≤ 0.12	16	16	≤ 0.12	≤ 0.12	4	≤ 0.12	0.25	> 16	3.5 10^4/M/s	≤ 0.12	> 16	≤ 0.12	≤ 0.12	3.3	> 16	≤ 0.12	MIC (Acinetobacter baumannii [9]): > 16 µg/mL; MIC (Escherichia coli [11]): ≤ 0.12 µg/mL; MIC (Acinetobacter baumannii [12]): > 16 µg/mL; MIC (Klebsiella pneumoniae [14]): ≤ 0.12 µg/mL; MIC (Acinetobacter baumannii [16]): > 16 µg/mL; MIC (Escherichia coli [18]): ≤ 0.12 µg/mL; MIC (Pseudomonas aeruginosa [19]): 4 µg/mL; MIC (Klebsiella pneumoniae [20]): ≤ 0.12 µg/mL; MIC (Klebsiella pneumoniae [24]): ≤ 0.12 µg/mL; MIC (Klebsiella pneumoniae [26]): ≤ 0.12 µg/mL; MIC (Acinetobacter baumannii [27]): > 16 µg/mL; MIC (Klebsiella pneumoniae [28]): ≤ 0.12 µg/mL; MIC (Klebsiella pneumoniae [29]): ≤ 0.12 µg/mL; MIC (Acinetobacter baumannii [30]): > 16 µg/mL; MIC (Pseudomonas aeruginosa [35]): 16 µg/mL; MIC (Klebsiella pneumoniae [36]): > 16 µg/mL
O=C(NNC(=O)[C@@H]1CC[C@@H]2CN1C(=O)N2OS(=O)(=O)O)[C@@H]1CCNC1	≤ 0.12	> 16	≤ 0.12	≤ 0.12	16	0.5	≤ 0.12	≤ 0.12	4	≤ 0.12	0.25	> 16	3.2 10^4/M/s	0.25	> 16	≤ 0.12	≤ 0.12	2.9		≤ 0.12	MIC (Acinetobacter baumannii [9]): > 16 µg/mL; MIC (Escherichia coli [11]): ≤ 0.12 µg/mL; MIC (Acinetobacter baumannii [12]): > 16 µg/mL; MIC (Klebsiella pneumoniae [14]): ≤ 0.12 µg/mL; MIC (Acinetobacter baumannii [16]): > 16 µg/mL; MIC (Escherichia coli [18]): ≤ 0.12 µg/mL; MIC (Pseudomonas aeruginosa [19]): ≤ 0.12 µg/mL; MIC (Klebsiella pneumoniae [20]): ≤ 0.12 µg/mL; MIC (Klebsiella pneumoniae [24]): ≤ 0.12 µg/mL; MIC (Klebsiella pneumoniae [26]): ≤ 0.12 µg/mL; MIC (Acinetobacter baumannii [27]): > 16 µg/mL; MIC (Klebsiella pneumoniae [28]): ≤ 0.12 µg/mL; MIC (Klebsiella pneumoniae [29]): ≤ 0.12 µg/mL; MIC (Acinetobacter baumannii [30]): > 16 µg/mL; MIC (Pseudomonas aeruginosa [35]): ≤ 0.12 µg/mL
O.O=C(NC1CCNCC1)[C@@H]1CC[C@@H]2CN1C(=O)N2OS(=O)(=O)O [RELEBACTAM]	≤ 0.12			2		> 16			> 16	0.25	0.25	> 16	7.8 10^3/M/s	≤ 0.12	> 16	≤ 0.12	≤ 0.12	12.8	> 16	≤ 0.12	MIC (Escherichia coli [37]): > 16 µg/mL; MIC (Escherichia coli [38]): > 16 µg/mL
NC(=O)[C@@H]1CC[C@@H]2CN1C(=O)N2OS(=O)(=O)[O-].[Na+] [AVIBACTAM SODIUM]	≤ 0.12			0.25		> 16			> 16	≤ 0.12	0.25	> 16	3.9 10^3/M/s	≤ 0.12	> 16	≤ 0.12	≤ 0.12	14.4	> 16	≤ 0.12	MIC (Escherichia coli [37]): 4 µg/mL; MIC (Escherichia coli [38]): > 16 µg/mL; K (Bacteria [39]): 1.2 10^-5/s; MIC (Klebsiella pneumoniae [36]): > 16 µg/mL
N#C[C@@H]1CC[C@@H]2CN1C(=O)N2OS(=O)(=O)[O-].[Na+]	≤ 0.12	2	1	0.25	16	> 16	0.25	≤ 0.12	> 16	0.25	0.25	4	1.9 10^4/M/s	≤ 0.12	> 16	≤ 0.12	≤ 0.12	4.1	> 16	≤ 0.12	MIC (Escherichia coli [37]): > 16 µg/mL; MIC (Acinetobacter baumannii [9]): > 16 µg/mL; MIC (Escherichia coli [11]): ≤ 0.12 µg/mL; MIC (Acinetobacter baumannii [12]): > 16 µg/mL; MIC (Klebsiella pneumoniae [14]): 0.5 µg/mL; MIC (Acinetobacter baumannii [16]): 4 µg/mL; MIC (Escherichia coli [18]): ≤ 0.12 µg/mL; MIC (Pseudomonas aeruginosa [19]): 16 µg/mL; MIC (Klebsiella pneumoniae [20]): ≤ 0.12 µg/mL; MIC (Klebsiella pneumoniae [24]): ≤ 0.12 µg/mL; MIC (Klebsiella pneumoniae [26]): ≤ 0.12 µg/mL; MIC (Acinetobacter baumannii [27]): 16 µg/mL; MIC (Escherichia coli [38]): > 16 µg/mL; MIC (Klebsiella pneumoniae [28]): ≤ 0.12 µg/mL; K (Bacteria [39]): 9 10^-4/s; MIC (Klebsiella pneumoniae [29]): ≤ 0.12 µg/mL; MIC (Acinetobacter baumannii [30]): > 16 µg/mL; MIC (Pseudomonas aeruginosa [35]): > 16 µg/mL
